Screens deposited in PubChem by several laboratories.
Compounds with a hit are over-represented: about 2.6% of the library has one in this group of screens.
rCAG binder = molecules binding r(CAG) RNA repeats. r(CAG) RNA repeat, TO-PRO-1 dye displacement fluorescence. inhibition, % at 3 µM. 370,000 compounds, 1.3% hits. AID 651821;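 active = inhibition above the plate cutoff, the mean of all test compounds on that plate plus 3 SD, cut at about 35% in these data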;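 note: 0% = DMSO alone and 100% = 100 µM mitoxantrone as full dye displacement; higher means more dye released from RNA so lower well fluorescence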
NadD block = inhibitors of Staphylococcus aureus NadD | purified NadD enzyme, colorimetric absorbance read-out | inhibition, % at 20 µM | 360,000 compounds, 0.78% hits; in the data active = inhibition above about 26%
STEP inh = STEP (human) phosphatase inhibition. P54829. recombinant STEP, OMFP fluorogenic substrate, fluorescence. inhibition, % at 20 µM. 360,000 compounds, 0.25% hits;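 active = inhibition at 20 µM, scaled per plate between control wells, above about 37%, limit read from the data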;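 note: 0% = DMSO with enzyme and substrate and 100% = substrate only without enzyme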
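medium = Bis-Tris buffer pH 6.0, 2.5 mM DTT, 0.005% Tween 20 | test system = STEP (striatal-enriched tyrosine phosphatase) enzyme, cell-free | measure = normalized % inhibition | compound dosing = 20 µM, 1% DMSO | also added = 25 µM OMFP | schedule = reaction 20 min, ambient temperature | measured by = fluorescence read at 480 nm ex / 540 nm em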
LMPTP inh = blocks human LMPTP phosphatase. P24666. recombinant LMPTP-A, OMFP fluorogenic substrate, fluorescence intensity. inhibition, % at 20 µM. 360,000 compounds, 0.22% hits. AID 651560;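 active = compounds that cut the enzyme signal by at least half of the control window in the single-dose screen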;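 note: plate controls were DMSO wells with enzyme plus substrate for no effect and substrate without enzyme for full effect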
Target sequence (P24666 whole entry, looked up): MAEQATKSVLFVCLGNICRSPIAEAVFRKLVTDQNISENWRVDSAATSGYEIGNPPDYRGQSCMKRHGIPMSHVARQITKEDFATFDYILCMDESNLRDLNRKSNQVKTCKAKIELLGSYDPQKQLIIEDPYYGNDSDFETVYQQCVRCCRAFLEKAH
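Test system: LMPTP-A, protein tyrosine phosphatase of low molecular weight; Input: 0.625 nM enzyme; Incubation: 50 min dark incubation at room temperature; Signal: endpoint fluorescence intensity from OMFP dephosphorylation; Read-out basis: % inhibition versus control wells.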
Scp1 inh = Scp-1 (human) phosphatase inhibition; Q9GZU7; Recombinant Scp1, phosphopeptide, malachite green phosphate absorbance; inhibition, % at 20 µM; 340,000 compounds, 0.88% hits;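 active = inhibition above about 50% at 20 µM, limit read from the data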;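 note: plate controls were DMSO wells with enzyme for no effect and wells lacking enzyme for full effect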
Target sequence (Q9GZU7 76-261 limits assumed): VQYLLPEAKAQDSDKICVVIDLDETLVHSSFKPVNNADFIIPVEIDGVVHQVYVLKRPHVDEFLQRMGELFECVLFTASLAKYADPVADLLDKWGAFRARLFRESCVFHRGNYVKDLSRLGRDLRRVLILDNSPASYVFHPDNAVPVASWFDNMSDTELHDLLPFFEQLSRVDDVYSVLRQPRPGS
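Test system: SCP-1 phosphatase catalytic domain, residues 76-261; measured by: colorimetric phosphate reagent with accelerator and stabiliser, absorbance at 630 nm; timing: enzyme reaction 45 min at room temperature, colour 5 min, stabilisation 30 min; also added: Phosphorylated 17-residue peptide substrate; compound dosing: one concentration, 20 µM, with 1.0% DMSO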
NadD inh conf = confirmation of Staphylococcus aureus NadD inhibitors | shares compounds with NadD block | purified S. aureus NadD, colorimetric enzyme assay | inhibition, % at 20 µM | 2,000 compounds, 13% hits | AID 624309; in the data active = inhibition mostly above about 42%, no sharp cut-off; inactive = mostly below about 42%
An asterisk follows results filed as active.

For CCOc1ccccc1/C=N/NC(=O)Cc1csc(Nc2cccc(C(F)(F)F)c2)n1 the results were rCAG binder 14.3, NadD block 37.9*, STEP inh -2.8, LMPTP inh 4.1, Scp1 inh 8.5 and NadD inh conf 24.4.
For CC(=O)CC[C@@H]1CC[C@]2(CCCN(C(=O)c3ccc4ccccc4n3)C2)O1 the results were rCAG binder 0.5.
O=C(NCc1c(F)cccc1F)C1C2C=CC3(CN(Cc4ccccc4)C(=O)C13)O2 (stereo not drawn) was read as rCAG binder 1.0.
For COc1ccccc1CCn1cnc(-c2ccc(F)cc2)c1CC(C)C the results were rCAG binder -1.1.
For CCC(=O)Nc1ccc2c(c1)C(=O)N(C)[C@@H]1CC[C@@H](CC(=O)NCCN3CCCCC3)O[C@H]1CO2 the results were rCAG binder 4.8.
Screening COc1ccc(S[C@]2(C(=O)N3CCN(c4ncccn4)CC3)CC(=O)N(C(=O)CCc3ccccc3)[C@@H]2c2ccc(OC)cc2)cc1 returned rCAG binder 9.6.
For CC(C)(C)c1ccc(-c2cn(C[C@H](Cc3ccccc3)n3c(=O)c4ccccc4n3Cc3ccccc3)nn2)cc1 the results were rCAG binder 8.4.
For N#Cc1ccc(NC(=O)Nc2ccc(Oc3ccc(NC(=O)Nc4ccc(C#N)cc4)cc3)cc2)cc1 the results were rCAG binder 8.2, NadD block 27.9*, STEP inh -4.0, LMPTP inh 3.8, Scp1 inh -13.6 and NadD inh conf -2.2.
Screening Cc1ccccc1N1CCN(CCN2C(=O)CC(=C3c4ccccc4-c4ccccc43)C2=O)CC1 returned rCAG binder 14.8, NadD block 30.6*, STEP inh -0.7, LMPTP inh 1.2, Scp1 inh -2.2 and NadD inh conf 39.0.
For CCc1ccc2nc(NC(=O)C3CCN(c4ncnc5sc(C)c(C)c45)CC3)sc2c1 the results were rCAG binder 3.4, NadD block 33.4*, STEP inh -2.2, LMPTP inh 3.5, Scp1 inh 9.8 and NadD inh conf 1.5.
Screening O=C(c1nn2c(C(F)(F)F)cc(-c3ccco3)nc2c1Br)N1CCCc2ccccc21 returned rCAG binder 7.4, NadD block 30.7*, STEP inh -3.8, LMPTP inh 3.9, Scp1 inh -17.1 and NadD inh conf 4.6.
`COc1ccc(C2=C(C=Nc3c(C)n(C)n(-c4ccccc4)c3=O)C(c3ccccc3C)c3ccccc3O2)cc1OC` (stereo not drawn) gave rCAG binder 4.3, NadD block 34.4*, STEP inh -3.4, LMPTP inh 6.9, Scp1 inh 6.0 and NadD inh conf 11.5.
Screening O=C(Nc1ccc(Cl)cc1)[C@@H]1[C@@H]2C(=O)N(c3ccc4ccccc4c3)C(=O)[C@@H]2[C@H]2C=CC=NN21 returned rCAG binder 32.9, NadD block 56.6*, STEP inh 2.9, LMPTP inh 1.5, Scp1 inh 42.8 and NadD inh conf 30.6.
N#Cc1c(-c2ccco2)cc(-c2ccc(F)cc2)nc1N was read as rCAG binder 27.3, NadD block 51.9*, STEP inh 1.2, LMPTP inh 4.3, Scp1 inh 15.6 and NadD inh conf 1.1.
Screening O=C1Cc2c(-c3ccccc3)cc(-c3cccc(Cl)c3)nc2-c2ccccc2N1 returned rCAG binder -0.3, NadD block 37.1*, STEP inh -0.2, LMPTP inh 1.2, Scp1 inh 1.1 and NadD inh conf 1.8.
O=CNn1cnc2c(oc3nc(-c4ccccc4)cc(-c4ccco4)c32)c1=O was read as rCAG binder 13.8, NadD block 35.8*, STEP inh 2.3, LMPTP inh 1.1, Scp1 inh -10.4 and NadD inh conf 4.9.
For COc1cccc(/C=C2\CC3(OC(=O)C4CCCCC4)CCCN2C3)c1 (stereo not drawn) the results were rCAG binder 2.3.
`CC(C)CNC(=O)C1C2C=CC(C2)C1C(=O)O` (stereo not drawn) gave rCAG binder 3.6, NadD block -5.4, STEP inh 1.1, LMPTP inh -0.2 and Scp1 inh -6.0.
`Cc1ccc(NC(=O)CC2S/C(=N/N=C/C=C/c3ccccc3)NC2=O)cc1Cl` (stereo not drawn) gave rCAG binder 9.8, NadD block 32.3*, STEP inh 1.8, LMPTP inh 0.9, Scp1 inh 0.1 and NadD inh conf 7.4.
CC(C)C[C@H]1CNC(=S)N1CC1CCCN1C[C@H](Cc1ccccc1)N1C[C@H](Cc2ccc(O)cc2)N(CC2CCCCCC2)C1=S (stereo partly drawn) was read as rCAG binder 7.6, NadD block 31.5*, STEP inh 5.5, LMPTP inh 2.0, Scp1 inh 24.2 and NadD inh conf 2.1.
Screening Cc1ccc(S(=O)(=O)n2ccc(-c3c(-c4ccccc4)noc3C)n2)cc1 returned rCAG binder -0.9.
`Cc1cc2nc(-c3ccc(SCC(=O)Nc4ccc(S(=O)(=O)N5CCCC5)cc4)nc3)[nH]c2cc1C` gave rCAG binder 15.7, NadD block 39.9*, STEP inh -2.6, LMPTP inh 5.4, Scp1 inh -4.9 and NadD inh conf 11.4.
O=C(CCc1ccccc1)N[C@H]1C(=O)CCC[C@]12C(=O)N(Cc1ccccc1)c1ccccc12 was read as rCAG binder -0.1.
Cc1sc2nc3n(c(=O)c2c1C)CCCS3 was read as rCAG binder 2.7, NadD block 1.4, STEP inh 5.1, LMPTP inh 0.0 and Scp1 inh -4.2.
Cc1ccc(-c2csc(C3=C(O)CN(NC(=O)c4ccc([N+](=O)[O-])cc4)C3=N)n2)cc1 was read as rCAG binder 5.4, NadD block 30.0*, STEP inh 3.7, LMPTP inh 13.5, Scp1 inh 22.9 and NadD inh conf 7.0.
Cc1c(N=Cc2c(O)n(C)c(=O)c3ccccc23)c(=O)n(-c2ccccc2)n1C was read as NadD block -6.2, STEP inh 0.2, LMPTP inh -1.6 and Scp1 inh -6.5.
